Laboratory results reported in PubChem BioAssay AID504338 (NMMLSC, 2011).
Several values for one entry are separate records, joined by “and”; a condition that tells them apart may be missing. Equal values may be shown once. Activity calls are given as the source filed them.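 How the source made its calls: active means GFP response vs DMSO above 150% with enough events counted; inconclusive means fewer than 70 events counted for a yeast strain; inactive means the rest.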

experiment: yeast TOR reporter LAP4-GFP retest – cell-based, third cherry pick, flow cytometry, confirmation (AID 504338);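 further: ratio to plate DMSO wells so 100% equals DMSO level rather than 0%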; settings: S. cerevisiae LAP4-GFP strain, 3 h, at 10 µM, stronger effect = higher value
How it was run: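 Material: Saccharomyces cerevisiae strain expressing LAP4-GFP fusion protein / Compound: 10 µM, one concentration / Incubation: compound exposure for 3 h at 30 °C / Detection: high-throughput flow cytometry of GFP, single-cell scatter gate / Measure: median GFP fluorescence as percent of plate DMSO-well average / Benchmarks: rapamycin 400 ng/mL high, DMSO low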

**Q.** Which GFP response vs DMSO does the source give for `O=C(O)c1ccc(C=NNC(=O)c2cccc3ccccc23)cc1` here?
**A.** 104% (inactive)

**Q.** Which GFP response vs DMSO does the source give for `O=C(Nc1nc(-c2ccccn2)cs1)c1ccccc1-n1cnnn1` here?
**A.** 94.4% (inactive)

**Q.** For `Oc1c(Cl)cc(Cl)c2cccnc12`, which GFP response vs DMSO is on record?
**A.** 188% (active)

**Q.** With `C=CCNc1nc(N)c([N+](=O)[O-])c(Nc2ccccc2OC)n1` as the compound, how does the GFP response vs DMSO read?
**A.** 100% (inactive)

**Q.** For `COc1ccc(-c2cc(C(F)(F)F)nc(S(C)(=O)=O)n2)cc1OC`, which GFP response vs DMSO is on record?
**A.** 107% (inactive) and 110% (inactive)

**Q.** Which GFP response vs DMSO does the source give for `COc1cc(OC)cc(C(=O)Nc2ccc(-c3nc4ccccc4o3)cc2)c1` here?
**A.** 106% (inactive)

**Q.** With `CCCC(=O)Nn1cnc2c(c1=O)C1(CCCCC1)Cc1ccccc1-2` as the compound, how does the GFP response vs DMSO read?
**A.** 103% (inactive)

**Q.** With `O=C(Nc1ccccc1)O/N=C1\CCCCC1c1ccc([N+](=O)[O-])cc1[N+](=O)[O-]` (stereo not given) as the compound, how does the GFP response vs DMSO read?
**A.** 106% (inactive)

**Q.** With `O=C(O)CCS(=O)(=O)c1nc(-c2cccs2)cc(C(F)(F)F)n1` as the compound, how does the GFP response vs DMSO read?
**A.** 115% (inactive)

**Q.** With `OCCNc1ncnc2ccc(Br)cc12` as the compound, how does the GFP response vs DMSO read?
**A.** 98.6% (inactive)

**Q.** With `O=C(Nc1ccccc1)ON=C1c2ccccc2-c2ccccc21` as the compound, how does the GFP response vs DMSO read?
**A.** 106% (inactive)

**Q.** For `C=CCNc1ncnc2ccc(Br)cc12`, which GFP response vs DMSO is on record?
**A.** 106% (inactive)

**Q.** Which GFP response vs DMSO does the source give for `CC(=O)Nn1cnc2c(c1=O)C1(CCCCC1)Cc1ccccc1-2` here?
**A.** 106% (inactive)

**Q.** With `O=C(O)c1ccccc1-c1ccccc1C(=O)Nc1ccc(-c2nc3cc(Cl)ccc3o2)cc1` as the compound, how does the GFP response vs DMSO read?
**A.** 104% (inactive)

**Q.** With `CC(=O)CC(=O)Nc1ccc(C(N)=O)cc1` as the compound, how does the GFP response vs DMSO read?
**A.** 101% (inactive)

**Q.** With `COc1ccc(OC)c(N/C(C)=C/C(=O)c2ccccc2)c1` as the compound, how does the GFP response vs DMSO read?
**A.** 103% (inactive)

**Q.** For `Cc1cc(C)c2ccc(C(=O)O)nc2c1O`, which GFP response vs DMSO is on record?
**A.** 107% (inactive)

**Q.** With `CC1=CN2C(=N)/C(=C/c3ccc(C)o3)C(=O)N=C2S1` as the compound, how does the GFP response vs DMSO read?
**A.** 104% (inactive)

**Q.** With `CC(=O)C(Cl)C(=O)Nc1ccccc1` (stereo not given) as the compound, how does the GFP response vs DMSO read?
**A.** 124% (inactive)

**Q.** With `CC(=O)Nc1ccc(-c2nc3ccccc3o2)cc1` as the compound, how does the GFP response vs DMSO read?
**A.** 108% (inactive)
